{"source": "paper PMC8419108", "about": "(Molecular Cancer Therapeutics, 2021)", "key": {"[1]": {"molecular_target": "KRAS^Q61R/CRAF^WT interaction (Homo sapiens, UniProt P01116+P04049, Q61R)", "experiment": "NanoBRET assay of Halo-KRAS^Q61R/Nano-CRAF^WT binding in live 293FT cells", "type": "cell-based"}, "[2]": {"tested_on": "MCF10A cells stably expressing Halo-KRAS^G12V", "experiment": "Immunoblot analysis of cell signaling in KRAS^G12V-MCF10A cells", "type": "cell-based", "conditions": "1 hour treatment"}, "[3]": {"tested_on": "RAS-deficient MEFs reconstituted with KRAS^Q61R", "experiment": "Immunoblot/immunoprecipitation analysis of cell signaling in KRAS^Q61R MEFs", "type": "cell-based, mouse", "outline": "(§1)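 RAS-deficient MEFs reconstituted with KRAS^Q61R or BRAF^V600E were grown in DMEM with 10% FBS at 37°C, 5% CO₂. Cells were plated at about 70% confluency and treated 48 h later for 1 h. They were lysed in NP-40 buffer (pH 8.0) for 15 min at 4°C, equalised by Bradford, and immunoblotted for pERK and total ERK. Blots are representative of ≥2 independent experiments.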"}, "[4]": {"tested_on": "RAS-deficient MEFs reconstituted with BRAF^V600E", "experiment": "Immunoblot analysis of cell signaling in BRAF^V600E MEFs", "type": "cell-based, mouse", "conditions": "1 hour treatment", "outline": "as §1"}, "[5]": {"molecular_target": "KRAS^G12D (Homo sapiens, UniProt P01116, G12D)", "experiment": "SPR binding to captured avi-KRAS^G12D-GppNHp", "conditions": "GppNHp-loaded KRAS^G12D; 100–1.56 μmol/L", "outline": "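Avi-KRAS^G12D (aa 2–188) loaded with GppNHp was captured on a Neutravidin-coupled CM5 chip in a Biacore S200. Compounds were injected as a 2-fold series from 100 to 1.56 µmol/L over 2,300 RU, or singly at 100 µmol/L over 3,800 RU. Buffer was HEPES pH 7.5 with NaCl, Tween 20, MgCl₂ and 2.5% DMSO. Reference-cell and buffer responses were subtracted, with DMSO-mismatch correction.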"}, "[6]": {"molecular_target": "CRAF-RBD (Homo sapiens, UniProt P04049)", "experiment": "SPR binding to captured avi-CRAF-RBD", "conditions": "100–1.56 μmol/L", "outline": "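Avi-tagged CRAF-RBD (aa 52–131) was captured on a Neutravidin-coupled CM5 chip in a Biacore S200. A 2-fold series from 100 to 1.56 µmol/L was injected over 1,785 RU, and single 100 µmol/L doses over 3,000 RU. Reference-cell and buffer responses were subtracted, and DMSO mismatches were corrected with a standard curve.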"}, "[7]": {"tested_on": "KRAS^G12V or CRAF-RBD", "experiment": "SPR analysis, result summarised over both targets", "type": "binding", "conditions": "single dose 100 μmol/L or dose-response 100–1.56 μmol/L"}}, "data": [{"molecule": "CC(C)(C)c1ccc(C(O)CCCN2CCC(C(O)(c3ccccc3)c3ccccc3)CC2)cc1", "note": "(centres unmarked) [Terfenadine]", "values": [{"measurement": "IC50", "setting": "[1]", "result": 6, "unit": "µM"}]}, {"molecule": "CC(C)(C)CC(C)(C)NCC(O)COc1ccc(C(C)(C)c2ccc(OCC(O)CNC(C)(C)CC(C)(C)C)cc2)cc1.Cl", "note": "(centres unmarked) [NSC145366]", "values": [{"measurement": "pERK levels (ERK activation)", "setting": "[2]", "result": "inhibited ERK activation"}, {"measurement": "pERK levels (ERK activation)", "setting": "[3]; 1 hour treatment, immunoblot", "result": "inhibited ERK activation"}, {"measurement": "pERK levels (ERK activation)", "setting": "[4]", "result": "suppressed pERK levels"}]}, {"molecule": "COc1cc(CCN)c2c(c1OC)SSSSS2", "note": "[Varacin]", "values": [{"measurement": "IC50", "setting": "[1]", "result": 9.5, "unit": "µM"}]}, {"molecule": "CN(C)CCOc1ccc(-c2nc(-c3ccncc3)c(-c3ccc4c(c3)CC/C4=N\\O)[nH]2)cc1", "note": "[SB590885]", "values": [{"measurement": "increase of the Halo-KRAS^Q61R/Nano-CRAF^WT interaction (BRET signal)", "setting": "[1]; 0.5 and 1 μmol/L for 4 hours, normalized BRET signal", "result": "approximately 35%"}]}, {"molecule": "Cc1cc2c(C(C)C)c(O)c(O)c(C=O)c2c(O)c1-c1c(C)cc2c(C(C)C)c(O)c(O)c(C=O)c2c1O", "note": "[Gossypol]", "values": [{"measurement": "IC50", "setting": "[1]", "result": 5.2, "unit": "µM"}]}, {"molecule": "CC(C)=CCC[C@]1(C)C=Cc2c(O)c3c(c(CC=C(C)C)c2O1)O[C@]12C(=C[C@@H]4C[C@H]1C(C)(C)O[C@@]2(C/C=C(/C)C(=O)O)C4=O)C3=O", "note": "[Gambogic acid]", "values": [{"measurement": "IC50", "setting": "[1]", "result": 1.7, "unit": "µM"}]}, {"molecule": "CN1C(=O)[C@]2(Cc3cn([C@]45C[C@@]67SS[C@@](CO)(C(=O)N6[C@H]4Nc4ccccc45)N(C)C7=O)c4ccccc34)SS[C@@]1(CO)C(=O)N2C", "note": "[Chetomin]", "values": [{"measurement": "IC50", "setting": "[1]", "result": 2.9, "unit": "µM"}]}, {"molecule": "Swinhopeptolide", "values": [{"measurement": "SPR binding to KRAS^G12D", "setting": "[5]", "result": "slow on/off rates and possible non-specific binding"}, {"measurement": "SPR binding to CRAF-RBD", "setting": "[6]", "result": "slow on/off rates and possible non-specific binding"}]}, {"molecule": "CN1C(=O)[C@]23CC4=CC=C[C@H](O)[C@H]4N2C(=O)[C@@]1(CO)SS3", "note": "[Gliotoxin]", "values": [{"measurement": "IC50", "setting": "[1]", "result": 2.8, "unit": "µM"}, {"measurement": "pERK levels (ERK activation)", "setting": "[2]", "result": "inhibit RAS-dependent ERK activation"}, {"measurement": "pERK levels (ERK activation)", "setting": "[3]; 1 hour treatment, immunoblot", "result": "inhibit RAS-dependent ERK activation"}]}, {"molecule": "CC(C)=C[C@H]1C[C@H](C)[C@]2(CC[C@]3(C)C[C@H]4[C@H](C(=O)C[C@@]4(C)O)/C(C=O)=C\\C[C@H]32)O1", "note": "[Ophiobolin A]", "values": [{"measurement": "IC50", "setting": "[1]", "result": 1.08, "unit": "µM"}, {"measurement": "SPR binding to KRAS or the CRAF-RBD", "setting": "[7]", "result": "inability to detect binding"}, {"measurement": "pERK levels (ERK activation)", "setting": "[2]", "result": "dose-dependent decrease"}, {"measurement": "pMEK levels (phosphorylation and activation of MEK)", "setting": "[2]", "result": "dose-dependent decrease"}, {"measurement": "phosphorylation of endogenous CRAF on S338 (pS338-CRAF)", "setting": "[2]", "result": "reduced the phosphorylation of CRAF on S338"}, {"measurement": "pERK levels (ERK activation)", "setting": "[3]; 1 hour treatment, immunoblot", "result": "reduced pERK levels in a dose-dependent manner"}, {"measurement": "phosphorylation of endogenous CRAF on S338 (pS338-CRAF)", "setting": "[3]; 1 hour treatment, immunoblot", "result": "reduced the phosphorylation of CRAF on S338"}]}, {"molecule": "C/C=C(/C)C(=O)O[C@H]1C(C)=C2[C@H]([C@@H]1OC(=O)CCCCCCC)[C@@](C)(OC(C)=O)C[C@H](OC(=O)CCC)[C@@]1(O)[C@H]2OC(=O)[C@@]1(C)O", "note": "[Thapsigargin]", "values": [{"measurement": "IC50", "setting": "[1]", "result": 14, "unit": "µM"}]}, {"molecule": "CCOc1nc2cccc(C(=O)OC(C)OC(=O)OC3CCCCC3)c2n1Cc1ccc(-c2ccccc2-c2nnn[nH]2)cc1", "note": "(centres unmarked) [Candesartan cilexetil]", "values": [{"measurement": "IC50", "setting": "[1]", "result": 5.4, "unit": "µM"}]}, {"molecule": "COc1cc(/C=C(\\C#N)C(N)=O)cc(CSc2nc3ccccc3s2)c1O", "note": "[AG825]", "values": [{"measurement": "pERK levels (ERK activation)", "setting": "[2]", "result": "increased RAS-dependent ERK activation"}, {"measurement": "BRAF/CRAF dimer formation (CRAF immunoprecipitation probed for BRAF)", "setting": "[3]; 10 μmol/L for 1 hour", "result": "increase the detection of heterodimerized CRAF/BRAF complexes"}, {"measurement": "pERK levels (ERK activation)", "setting": "[3]; 1 hour treatment, immunoblot", "result": "increased RAS-dependent ERK activation"}, {"measurement": "pERK levels (ERK activation)", "setting": "[4]", "result": "pERK levels were reduced"}]}, {"molecule": "C[C@@H]1O[C@@H](O[C@H]2[C@H](O[C@H]3CO[C@@H](O[C@H]4CC[C@]5(C)[C@H]6CC[C@]78OC[C@@]9(CC[C@](C)(C=O)C[C@H]97)[C@H](O)C[C@@]8(C)[C@]6(C)CC[C@H]5C4(C)C)[C@H](O[C@@H]4O[C@H](CO)[C@@H](O)[C@H](O)[C@H]4O)[C@H]3O)O[C@H](CO)[C@@H](O)[C@@H]2O)[C@H](O)[C@H](O)[C@H]1O", "note": "[Ardisiacrispin B]", "values": [{"measurement": "IC50", "setting": "[1]", "result": 5, "unit": "µM"}]}, {"molecule": "CN1CCN(CCCN2c3ccccc3Sc3ccc(C(F)(F)F)cc32)CC1", "note": "[Trifluoperazine]", "values": [{"measurement": "IC50", "setting": "[1]", "result": 14.3, "unit": "µM"}]}, {"molecule": "Clc1ccc(C(c2ccc(Cl)cc2)n2cc[n+](CC(OCc3ccc(Cl)cc3Cl)c3ccc(Cl)cc3Cl)c2)cc1", "note": "(centres unmarked) [Calmidazolium chloride]", "values": [{"measurement": "IC50", "setting": "[1]", "result": 3.6, "unit": "µM"}, {"measurement": "SPR binding to KRAS^G12D", "setting": "[5]", "result": "non-selective and non-saturable binding"}, {"measurement": "SPR binding to CRAF-RBD", "setting": "[6]", "result": "non-selective and non-saturable binding"}]}]}
